ChEMBL document CHEMBL1131102, “A new series of highly potent growth hormone-releasing peptides derived from ipamorelin” (J Med Chem, 1998)
Several values for one entry are separate records, joined by “and”; a condition that tells them apart may be missing. Identical values can stand only once. Non-standard residues stand in square brackets, D forms with d. Residues, ends and D or L forms follow the SMILES beside them. d2Nal = N[C@H](Cc1ccc2ccccc2c1)C(=O)O; 3Amb = NCc1cccc(C(=O)O)c1; Aib = CC(C)(N)C(=O)O

Experiments:
Rattus norvegicus [1] = assay: Compound was tested in vivo for GH-releasing potency against anesthetized female rats; assay type: functional
Procedure, shortened: (§1)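 Male or female rats (250 ± 25 g) were anesthetized with pentobarbital ip (50 mg/mL, 1.2 mL/kg). After 15 min, orbital blood was taken, then compound was given as an iv tail-vein bolus (2 mL/kg) and blood sampled again at 10 min. Rat GH was assayed in heparinized plasma. At least five doses, six rats per dose. ED50 by Hill fit; Emax as % of GHRP-6.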

Rattus norvegicus [2] = species: Rattus norvegicus; assay: Tested in vitro for GH-releasing potency against rat pituitary cells.; assay type: functional; details: Pituitary gland cell
Procedure, shortened: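 Rat pituitaries were trypsin-dispersed into single cells and cultured 3 days, then washed and stimulated 15 min with secretagogue. Supernatant GH was measured by rat GH SPA. EC50 came from a Hill fit of release above basal; Emax as % of GHRP-6 maximum. Mean ± SEM of 1–5 experiments.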

Rattus norvegicus [3] = assay: Tested in vivo for GH-releasing potency against anesthetized female rats; assay type: functional; procedure, shortened: as §1
Sus scrofa [4] = species: Sus scrofa; assay: (§2) Compound was tested for GH-releasing potency against female Danish slaughter swine.; assay type: functional
Procedure, shortened: (§3)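 Swine with jugular catheters received single iv injections in increasing doses (range 0.03–500 nmol/kg), five doses per experiment at 24-h intervals. Vehicle was phosphate/citrate buffer diluted in saline with 0.5% porcine serum albumin. Blood was sampled from 1 h before to 3 h after dosing; pGH by ELISA. Basal-adjusted Cmax was fitted (Hill or Michaelis–Menten) for ED50; six swine.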

Canis familiaris [5] = assay: Basal GH release was measured after 0.5 mg/kg iv administration into Beagle dogs; assay type: functional, Canis lupus familiaris
Procedure, shortened: (§4)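 Fasted (overnight) Beagle dogs were given compound in citrate/phosphate buffer, pH 5.0, either as a 0.5 mg/kg iv bolus in a hind-leg vein or by po gavage (2.7 or 1.8 mg/kg). Iv and po dosing were separated by a 1-week washout. EDTA blood was drawn from a front-leg vein at intervals up to 6 h. Plasma GH was measured by porcine GH ELISA.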

Sus scrofa [6] = species: Sus scrofa; assay: as §2; assay type: functional, organism-based; procedure, shortened: as §3
Canis familiaris [7] = assay: Area under curve was measured after po administration into Beagle dog; assay type: ADME, organism-based, Canis lupus familiaris; details: in vivo
Procedure, shortened: (§5)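 Fasted (overnight) male and female Beagle dogs; dosed po by gavage (2.7 or 1.8 mg/kg) and iv as a hind-leg-vein bolus (0.5 mg/kg), with a 1-week washout between routes. Vehicle was citrate/phosphate buffer, pH 5.0. EDTA blood was drawn from a front-leg vein up to 6 h. Plasma compound was measured by HPLC-UV after solid-phase extraction. AUC(0–6 h); f = AUCpo·doseiv/(AUCiv·dosepo).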

Rattus norvegicus [8] = assay: (§6) Tested in vivo for GH-releasing potency against anesthetized male rats; assay type: functional; procedure, shortened: as §1
Rattus norvegicus [9] = assay: as §6; assay type: functional; design: unit not given here; procedure, shortened: as §1
Canis familiaris [10] = assay: Area under curve was measured after iv administration into Beagle dog; assay type: ADME, organism-based, Canis lupus familiaris; details: in vivo; procedure, shortened: as §5
[11] = Oral bioavailability in dog (Beagle); assay type: ADME, organism-based, Canis lupus familiaris; details: in vivo; procedure, shortened: as §5
Canis familiaris [12] = assay: Basal GH release was measured after 1.8 mg/kg po administration into Beagle dogs; assay type: functional, Canis lupus familiaris; procedure, shortened: as §4
Canis familiaris [13] = assay: Basal GH release was measured after 2.7 mg/kg po administration into Beagle dogs; assay type: functional, Canis lupus familiaris; procedure, shortened: as §4
[14] = Rattus norvegicus, read-out: Emax

SMILES	EC50 (Rattus norvegicus [2]) [nM]	Emax (Rattus norvegicus [2]) [%]	ED50 (Rattus norvegicus [9])	other results
CN(C(=O)[C@@H](Cc1ccc2ccccc2c1)NC(=O)c1cccc(CN)c1)[C@H](Cc1ccccc1)C(N)=O	170	85		ED50 (Rattus norvegicus [1]): > 1000 nmol/kg
NCCCC[C@H](NC(=O)[C@@H](Cc1ccccc1)NC(=O)[C@@H](Cc1ccc2ccccc2c1)NC(=O)c1ccccc1CN)C(N)=O	85	60		
CNC(=O)[C@@H](Cc1ccccc1)N(C)C(=O)[C@@H](Cc1ccc2ccccc2c1)N(C)C(=O)c1cccc(CN)c1	40	110		
CN(C(=O)c1cccc(CN)c1)[C@H](Cc1ccc2ccccc2c1)C(=O)N(C)[C@H](Cc1ccccc1)C(=O)N[C@@H](CCCCN)C(N)=O	5	80		Emax (Rattus norvegicus [3]; [14]): 100%; ED50 (Rattus norvegicus [1]): 146 nmol/kg
CNCc1cccc(C(=O)N[C@H](Cc2ccc3ccccc3c2)C(=O)N[C@H](Cc2ccccc2)C(=O)N[C@@H](CCCCN)C(N)=O)c1	10	85	65	Emax (Rattus norvegicus [8]): 30%
CN(C(=O)c1cccc(CN)c1)[C@H](Cc1ccc2ccccc2c1)C(=O)N(C)[C@H](Cc1ccccc1)C(N)=O	115	85		
NCCCC[C@H](NC(=O)[C@@H](Cc1ccccc1)NC(=O)[C@@H](Cc1ccc2ccccc2c1)NC(=O)c1ccc(CN)cc1)C(N)=O	110	50		
CN(C(=O)[C@@H](Cc1ccc2ccccc2c1)N(C)C(=O)c1cccc(CN)c1)[C@@H](CO)Cc1ccccc1	265	75		ED50 (Rattus norvegicus [1]): > 1000 nmol/kg
NCCCC[C@H](NC(=O)[C@@H](Cc1ccccc1)NC(=O)[C@@H](Cc1ccc2ccccc2c1)NC(=O)c1cccc(CN)c1)C(N)=O (H-[3Amb][d2Nal][dF]K-NH2)		85	>4800	

Second part, led by results:

EC50 (Rattus norvegicus [2]) [nM]	SMILES	Emax (Rattus norvegicus [2]) [%]	ED50 (Rattus norvegicus [9])	other results
2.2	C[C@H](NC(=O)[C@@H](Cc1c[nH]c2ccccc12)NC(=O)[C@@H](N)Cc1c[nH]cn1)C(=O)N[C@@H](Cc1c[nH]c2ccccc12)C(=O)N[C@H](Cc1ccccc1)C(=O)N[C@@H](CCCCN)C(N)=O (H-H[dW]AW[dF]K-NH2)	100		ED50 (Sus scrofa [4]): 0.0039 µmol/kg; Emax (Sus scrofa [4]): 100%; Emax (Rattus norvegicus [3]): 60% and 100%
0.5	CN(C(=O)[C@@H](Cc1ccc2ccccc2c1)NC(=O)c1cccc(CN)c1)[C@H](Cc1ccccc1)C(=O)N[C@@H](CCCCN)C(N)=O	80	80	Basal GH (Canis familiaris [5]): 1.2 ng/mL; Emax (Sus scrofa [4]): 70%; ED50 (Sus scrofa [6]): 2 nM/kg; AUC (Canis familiaris [7]): 48 ng·h/mL; Emax (Rattus norvegicus [8]): 90%; AUC (Canis familiaris [10]): 137 ng·h/mL; bioavailability [11]: 10%; Basal GH (Canis familiaris [12]): 1.2 ng/mL
1.3	CC(C)(N)C(=O)N[C@@H](Cc1c[nH]cn1)C(=O)N[C@H](Cc1ccc2ccccc2c1)C(=O)N[C@H](Cc1ccccc1)C(=O)N[C@@H](CCCCN)C(N)=O [IPAMORELIN] (H-[Aib]H[d2Nal][dF]K-NH2)	85	85	Basal GH (Canis familiaris [5]): 1.6 ng/mL; ED50 (Sus scrofa [4]): 0.0023 µmol/kg; Emax (Sus scrofa [4]): 88%; Basal GH (Canis familiaris [13]): 5.4 ng/mL; Emax (Rattus norvegicus [8]): 120%; bioavailability [11]: 4%
2	CN(C(=O)[C@@H](Cc1ccc2ccccc2c1)NC(=O)[C@H](Cc1c[nH]cn1)NC(=O)C(C)(C)N)[C@H](Cc1ccccc1)C(=O)N[C@@H](CCCCN)C(N)=O	100	1.8	Emax (Rattus norvegicus [8]): 90%
1.5	CN(C(=O)[C@H](Cc1c[nH]cn1)NC(=O)C(C)(C)N)[C@H](Cc1ccc2ccccc2c1)C(=O)N(C)[C@H](Cc1ccccc1)C(=O)N[C@@H](CCCCN)C(N)=O	85		ED50 (Rattus norvegicus [1]): 14 nmol/kg
3.8	CNC(=O)[C@@H](Cc1ccccc1)N(C)C(=O)[C@@H](Cc1ccc2ccccc2c1)N(C)C(=O)[C@H](Cc1c[nH]cn1)NC(=O)C(C)(C)N	110		
1.8	C[C@H](NC(=O)[C@@H](Cc1ccc2ccccc2c1)NC(=O)[C@@H](C)N)C(=O)N[C@@H](Cc1c[nH]c2ccccc12)C(=O)N[C@H](Cc1ccccc1)C(=O)N[C@@H](CCCCN)C(N)=O [PRALMORELIN] (H-[dA][d2Nal]AW[dF]K-NH2)	85		ED50 (Sus scrofa [4]): 0.0006 µmol/kg; Emax (Sus scrofa [4]): 75%; Emax (Rattus norvegicus [3]): 90%; Emax (Rattus norvegicus [3]; [14]): 100%
